# Bioassay records deposited in PubChem BioAssay by several laboratories.
# Runt-SMMHC FRET: blocks binding of human RUNX1 Runt domain to CBFb-SMMHC. Q01196+Q13951. Cerulean-Runt/Venus-CBFb-SMMHC FRET ratio 530/480, 1 h. inhibition, % at 20 µM. 220,000 compounds, 0.74% hits;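 active = mean inhibition across duplicate retests at 20 µM reaching about 50%, limit read from the data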;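 note: 0% = DMSO wells and 100% = wells with excess untagged CBFb-SMMHC; inhibitors lower the FRET ratio by blocking Runt binding to CBFb-SMMHC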
# MEX-5 binding: C. elegans MEX-5 TCR-2 RNA binding activity; Q9XUB2; MEX-5/FITC-TCR2 RNA binding, fluorescence polarization; stronger effect = lower value; activity score (negative = inhibition of binding), % at 10 µM; 300,000 compounds, 0.38% hits; AID 1832;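 active = inhibition past about -25% in most replicates, and total fluorescence under double the plate's negative control median, limit read from the data; inconclusive = replicates evenly split on the limit, or fluorescence at least double controls; inactive = too little inhibition in most replicates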;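 note: 0% = DMSO and -100% = 5 µM competing unlabeled TCR2 RNA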
# Target sequence (Q9XUB2 whole entry, looked up): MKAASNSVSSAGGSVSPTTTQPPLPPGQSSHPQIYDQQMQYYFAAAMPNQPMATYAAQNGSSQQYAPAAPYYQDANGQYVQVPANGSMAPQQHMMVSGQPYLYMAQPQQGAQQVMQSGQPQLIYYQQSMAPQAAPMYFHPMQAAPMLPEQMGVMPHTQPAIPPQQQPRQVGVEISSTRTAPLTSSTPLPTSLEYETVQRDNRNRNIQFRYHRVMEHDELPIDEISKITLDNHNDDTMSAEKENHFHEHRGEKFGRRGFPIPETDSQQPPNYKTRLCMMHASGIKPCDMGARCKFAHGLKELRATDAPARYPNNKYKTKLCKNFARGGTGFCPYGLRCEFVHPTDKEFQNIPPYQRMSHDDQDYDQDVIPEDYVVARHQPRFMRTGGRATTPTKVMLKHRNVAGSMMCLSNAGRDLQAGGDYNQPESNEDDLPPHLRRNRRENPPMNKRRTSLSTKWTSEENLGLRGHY
# KLK7 zymogen act: activates the human kallikrein-7 zymogen; purified proKLK7, EDANS-DABCYL substrate fluorescence; 100% is mature enzyme control, 0% vehicle; activation, % at 7 µM; 370,000 compounds, 0.9% hits; AID 652039;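 active = activation above the mean of all tested compounds plus 3 SD, computed per campaign excluding outliers beyond control limits, cut at about 13% in these data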
# RanGTP-Imp inh: disruptors of Ran-importin-beta complex formation – biochemical, FRET, CFP-Ran, YFP-importin-beta, homogeneous, primary screen; cell-free CFP-Ran/YFP-importin-beta FRET ratio; inhibition, % (no concentration beside the values); 300,000 compounds, 1.1% hits; AID 2216;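 active = more than half of the replicate wells show a fall in the fluorescence ratio signal beyond about 16%, limit read from the data, passing the limit was not always enough; inconclusive = exactly half of the replicate wells pass the set limit; inactive = fewer than half of replicates pass the limit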;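 note: 0% = DMSO wells and 100% = Ran loaded with GDP instead of GTP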
# Runt-CBFb FRET: blocks binding of human RUNX1 Runt domain to CBFb | Cerulean-Runt/Venus-CBFb FRET ratio 530/480, 1 h | Q01196+Q13951 | inhibition, % at 20 µM | 220,000 compounds, 0.46% hits | AID 1496;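 active = inhibition over about 50% at 20 µM in the single-dose screen, limit read from the data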;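 note: 0% = DMSO wells and 100% = excess unlabeled CBFb competitor control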
#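 Assay system: Cerulean-tagged RUNX1 Runt domain (FRET donor) fusion protein / Amount: 100 nM each of Venus-CBFb and Cerulean-Runt domain / Medium: Tris buffer pH 7.5 with salts and BSA / Also added: Venus-CBFb 100 nM / Schedule: 1 h complex formation plus 1 h compound treatment, room temperature / Signal: FRET fluorescence / Read-out: loss of energy transfer signal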
# The depositor's hits bear a star; ? = inconclusive; · = no result given. Most compounds without a hit are left out; they make up all but 2.1% or so of the library.
SMILES,Runt-SMMHC FRET,MEX-5 binding,KLK7 zymogen act,RanGTP-Imp inh,Runt-CBFb FRET
CC(C)(C)CNC(=O)C1(C)CCN1C(=O)Cc1ccc(-c2ccccc2)cc1 (configuration not stated),·,·,0,·,·
N#CC(C(=O)NCCc1ccccc1)c1nc2ccccc2nc1N1CCCCC1 (configuration not stated),-22,?,0,37*,9
O=C(NNC(=O)c1cc(Cl)ccc1O)c1cccc(S(=O)(=O)N2CCOCC2)c1,·,-27*,1,·,·
C[C@H](CO)N1C[C@H](C)[C@H](CN(C)C(=O)Nc2ccc(N3CCN(C)CC3)cc2)OCc2cnnn2CCCC1=O,·,·,0,·,·
COC/C=C/C1=CC2=CC(=O)C(C)(O)C(=O)C2=CO1 (configuration not stated),·,-47*,·,-5,·
O=C(c1ccco1)[C@@H]1[C@@H]2C(=O)N(c3ccc(F)cc3)C(=O)[C@@H]2C2c3ccccc3C=CN21 (some centres not stated),-45,-13,-1,45*,-13
N#Cc1ccc(NC(=S)NC(=O)C2CC2)cc1,·,·,0,·,·
Cc1cc(=O)n2c3ccccc3n(CC(O)CN3CCCCC3)c2c1C#N (configuration not stated),-1,0,1,4,-1
COc1cc(C(=S)N2CCCC2)ccc1O,66*,0,0,2,42
COc1ccc2nc3c(cc2c1)c(NC(=O)CC(C)C)nn3CC(C)C,·,-2,-2,74*,·
Nc1nc(N)c(N=Nc2ccc(SCC(=O)O)cc2)c(=O)[nH]1,2,-1,0,44*,12
CC1CCCC(CC(N)=O)CC1 (configuration not stated),·,·,-1,·,·
O=C1C=C(Nc2cccc3cccnc23)c2ccccc2C1=O,·,-31*,0,0,·
O=C1NC(=O)[C@@H]2C3c4ccccc4C=CN3[C@H](C(=O)c3cccs3)[C@H]12 (some centres not stated),-13,-53*,·,-4,-2
Cc1nc2sc(-c3ccccc3)cc2c(=O)n1N,-2,-32*,0,-1,-3
COc1cc(C2C(C#N)=C(N)Oc3cc(O)ccc32)cc(OC)c1OC (configuration not stated),-19,-2,0,69*,12
Cc1cccn2c(=O)c(/C=C(\C#N)C(=O)NCc3ccco3)c(N3CCCC(C)C3)nc12 (configuration not stated),·,-3,0,3,98*
CN(C)c1ccc(C(=O)N2CCC2(C)C(=O)O)cc1 (configuration not stated),·,·,1,·,·
CCCCn1c(N)c(N2CCOCC2)c(=O)n(CC(=O)NC(C)c2ccccc2)c1=O (configuration not stated),2,-4,0,27*,2
Cc1ccc(CN2CCN(C(=O)CCN3C(=O)c4ccccc4C3=O)CC2)cc1,5,3,0,6,108*
Cc1cc(-n2c(C)cc(C(=O)CSc3ncnc4ccccc34)c2C)no1,110*,1,0,0,34
CCOC(=O)CC[C@@]1(C(=O)OCC)C[C@@H](CC(=O)NCc2cccs2)C(=O)N2CCCC=C21,·,·,0,·,·
Cc1ccc(/C=C/C(=O)Nc2ccc(S(=O)(=O)Nc3cc(C)nc(C)n3)cc2)cc1,·,-1,0,-1,·
CC(C)Cc1nnc(NC(=O)Cc2cccs2)s1,-5,5,0,26*,2
CC(C)CC(=O)Nc1nnc(S(=O)(=O)N2c3ccccc3CC2C)s1 (configuration not stated),·,-2,0,7,·
SMILES,Runt-SMMHC FRET,MEX-5 binding,KLK7 zymogen act,RanGTP-Imp inh,Runt-CBFb FRET
Nc1[nH]c2cc(C(F)(F)F)ccc2c1C(=O)NC1CCCCC1,·,·,1,·,·
CCN(c1ccccc1)S(=O)(=O)c1cccc(C(=O)NCc2ccccn2)c1,·,1,0,0,·
CCOC(=O)c1sc2c(c1C)C(c1cccs1)C1=C(CCCC1=O)N2 (configuration not stated),111*,-1,-78,?,99*
O=S1(=O)c2ccc(N3CC[C@H](O)C3)cc2OCCCN1C1CC1,·,·,0,·,·
CCN1CCN(c2nc3ccccc3nc2C(C#N)S(=O)(=O)c2ccc(C)c(C)c2)CC1 (configuration not stated),23,0,0,75*,2
COc1ccccc1C(=O)Nc1ccc(-c2nnc(SCC(=O)O)n2C)cc1,-5,-4,-1,20*,2
Cc1ccc(NC(=S)N2CCN(Cc3ccccc3)CC2)cc1,2,1,0,0,-2
C[C@H]1CN([C@@H](C)CO)C(=O)CCCn2nncc2CO[C@H]1CN(C)C(=O)c1cc(-c2ccccc2)on1,·,·,0,·,·
Nc1ccc2nc(CCCO)[nH]c2c1,0,-49*,0,2,2
COC(=O)C[C@@H]1CC[C@H]2[C@@H](COc3ccc(NC(=O)c4ccc(Cl)cc4)cc3C(=O)N2C)O1,·,·,0,·,·
CN(C)CCNc1c2c(c(C#N)c3nc4ccccc4n13)CCCC2,62*,-7,0,-3,21
Cc1ccc(S(=O)(=O)N(C)c2ccc(C(=O)NC3CCCCC3)cc2)cc1,·,·,1,·,·
O=C(NCCCc1ccccc1)OC1CCC12CCC(c1ccccc1)CC2 (configuration not stated),·,·,0,·,·
CCCN1CCC2(CC1)C(C#N)=C(N)Oc1c2sc2nc(C)cc(C)c12,12,-1,3,26*,6
COc1ccc(C(=O)NCCNc2nc3cc(C)c(C)cc3cc2C)cc1,·,1,0,6,·
CC1CN(S(=O)(=O)c2cccc(-c3cn4cccnc4n3)c2)CC(C)O1 (configuration not stated),2,·,·,·,-2
COc1ccc(/C=N/NC(=O)c2c(C)nc3ccc(Cl)cn23)cc1OC,·,0,-1,0,·
C=CCn1cc(-c2ccccc2)cc(C#N)c1=O,6,2,5,-7,2
Cc1c(Cl)sn(-c2ccc(Cl)cc2)c1=O,53*,·,0,·,29
COc1c2ccoc2c(OC[C@@H](O)C(C)(C)OC)c2oc(=O)ccc12,84*,0,1,8,30
CCOC(=O)c1sc(Nc2ccccc2)nc1C,-1,-1,1,-1,-4
CCn1c(C)nc2cc(N)ccc21,-5,-51*,0,0,14
